TAAR1 antagonist = human TAAR1 antagonists, primary screen, Fluo-8 calcium fluorescence, CHO RD-HGA16 cells | Trace amine-associated receptor 1 (Homo sapiens), Q96RJ0 | antagonist | inhibition, % at 3 µM | hit rate 1.5% among 360,000;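 active = inhibition above a per-plate cutoff, the mean inhibition of test compounds on that plate plus 3 SD, cut at about 49% in these data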;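 also: 0% = DMSO plus EC80 beta-PEA response and 100% = DMSO alone without agonist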
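Test system: RD-HGA16 CHO cells with stable hTAAR1 and Gα16 / Probe or stimulus: EC80 β-phenethylamine stimulus / Times: seeding 17-24 h prior, 75-min 37 °C, 30-min RT dye loading / Detection: Fluo-8 calcium-sensitive fluorescence / Read-out basis: % inhibition scaled between DMSO and EC80 PEA controls / Repeats: singlicate, one well per test compound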
TRPN1 ag = zebrafish TRPN1 channel agonists, primary screen, cell-based, HEK293, calcium fluorescence; AID 1424, 2008; activation, % at 3 µM; hit rate 0.18% among 220,000; HEK293 zebrafish TRPN1-YFP, Fluo-8 calcium fluorescence; 100% = response to 87 µM carbachol;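 active = activation above its plate's cutoff, the mean activation of test wells on that plate plus 3 SD, cut at about 19% in these data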;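 also: 0% = DMSO alone and 100% = 87 µM carbachol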
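Assay system: Zebrafish TRPN1-YFP in HEK293 cells | Incubation: Dye loading 1 h at 37 °C, then 30 min room temperature | Measured by: Kinetic Fluo-8 fluorescence, ex 470-495, em 515-575 nm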
TAAR1 ag = human TAAR1 agonists, primary screen, Fluo-8 calcium fluorescence, CHO RD-HGA16 cells. activation, % at 3 µM. vehicle wells 0%, saturating PEA agonist 100%. hit rate 0.99% among 360,000;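 active = activation above the mean activation of all test compounds in the run plus 3 SD, cut at about 38% in these data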
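Test system: RD-HGA16 (CHO) cells co-expressing Gα16 and hTAAR1; dosing: one-point dosing at 3 µM (nominal); timing: 17-24 h seeding, 75 min 37 °C dye, 30 min RT; signal: kinetic Fluo-8 calcium fluorescence; read-out basis: % activation relative to PEA EC100 response; controls: DMSO and PEA EC100; replicates: n 1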
GPR7 antag = GPR7 receptor antagonists, primary screen, cell-based, fluorescence, single concentration; hit rate 1.1% among 290,000; GPR7-expressing cells, fluorescence antagonist assay; inhibition, % at 4.4 µM; Neuropeptides B/W receptor type 1 (Homo sapiens), P48145; in the data active = inhibition above about 16%, passing the limit was not always enough;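 also: cells stimulated with the agonist NPW; 0% = agonist with vehicle and 100% = vehicle without agonist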
TRPML3 ag = human TRPML3 channel agonists, primary screen, cell-based, HEK293 TRPML3-YFP, Fluo-8 calcium fluorescence, 3 µM; 100% = the carbachol control signal; activation, % at 3 µM; hit rate 0.29% among 220,000;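 active = activation above its plate's cutoff, the mean activation of the plate's test wells plus 3 SD, cut at about 12% in these data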;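 also: 0% = DMSO only wells and 100% = carbachol wells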
Target sequence (Q8TDD5 whole entry, looked up): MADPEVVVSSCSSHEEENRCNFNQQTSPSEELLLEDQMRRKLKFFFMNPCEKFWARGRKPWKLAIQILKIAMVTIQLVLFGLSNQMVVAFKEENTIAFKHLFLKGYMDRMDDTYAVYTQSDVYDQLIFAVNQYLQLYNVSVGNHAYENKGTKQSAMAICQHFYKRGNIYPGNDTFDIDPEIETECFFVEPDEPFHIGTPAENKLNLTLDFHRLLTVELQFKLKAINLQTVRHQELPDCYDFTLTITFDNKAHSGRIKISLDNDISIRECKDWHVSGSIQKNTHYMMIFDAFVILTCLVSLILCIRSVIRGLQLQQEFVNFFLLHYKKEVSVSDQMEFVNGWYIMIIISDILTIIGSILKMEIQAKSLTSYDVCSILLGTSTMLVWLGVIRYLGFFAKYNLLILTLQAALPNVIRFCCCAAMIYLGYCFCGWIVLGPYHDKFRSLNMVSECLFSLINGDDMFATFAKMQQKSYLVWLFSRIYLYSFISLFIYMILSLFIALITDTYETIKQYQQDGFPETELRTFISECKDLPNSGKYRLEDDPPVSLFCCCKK
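Material: HEK293 cells stably carrying human TRPML3-YFP; compound dosing: single dose, 3 µM final nominal compound, 0.3% DMSO final; incubation: 1-h 37 °C dye load, 5-s basal, 120-s post-compound reads; technique: Fluo-8 intracellular calcium fluorescence, excitation 470-495 nm, emission 515-575 nm; read-out basis: percent activation from peak-to-basal fluorescence ratio, scaled between DMSO and carbachol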
LANA-H2B inh = blockers of LANA interaction with H2A/H2B – biochemical, FP readout, HTS, primary screen | Protein LANA1 (Human herpesvirus 8 type P (isolate GK18)), Q9QR71 | cell-free LANA-H2A/H2B peptide, fluorescence polarization | inhibition, % (concentration not given with the values) | hit rate 0.6% among 320,000; in the data active = inhibition mostly above about 10%, no sharp cut-off; inactive = mostly below about 6.7%
Starred values were filed as active, the others as inactive; nt = no result shown; + = active, no number; ! = not confirmed by another sample. Only some compounds are listed: those with a hit (about 3.4% of all), similar ones and a draw of the others.

SMILES	TAAR1 antagonist	TRPN1 ag	TAAR1 ag	GPR7 antag	TRPML3 ag	LANA-H2B inh
Nc1nc2c(ncn2[C@@H]2O[C@H](C(=O)N[C@H](Cc3ccccc3)C(=O)NCCCc3ccccc3)[C@@H](O)[C@H]2O)c(=O)[nH]1	-30.8	nt	1.1	nt	nt	nt
O=C(Nc1ccccc1)Nc1ccc(S(=O)(=O)N2CCCCC2)cc1	18.8	4.5	50.1*	-12.0	4.5	-2.2
CC(=O)Oc1cccc(Nc2ncnc3ccccc23)c1	-8.3	nt	3.2	21.5	nt	2.0
Cc1ccccc1CN(C)Cc1cc(=O)oc2c(C)c(C)ccc12	50.9*	nt	-0.7	14.2	nt	0.2
N#Cc1ccc(S(=O)(=O)N2CCN(C(=O)[C@@H]3CCCN3C(=O)c3cccs3)CC2)cc1	-2.5	nt	0.7	nt	nt	2.3
CCN(CC)c1ncnc2c1ncn2[C@H]1CN(Cc2ccc(-c3ccccc3)cc2)C[C@@H](CO)O1	0.8	nt	-0.3	nt	nt	nt
CCC1(c2ccc(OC)cc2)NC(=O)N(CC(=O)c2ccc3c(c2)OCCO3)C1=O (stereo not given)	-0.4	nt	37.7*	nt	nt	-4.8
CC(C=NN=C1C(=O)Nc2ccccc21)=Cc1ccccc1	-12.9	nt	3.7	nt	nt	nt
CCN(C(=O)CN1CCCC(C)C1)c1c(N)n(Cc2ccccc2)c(=O)[nH]c1=O (stereo not given)	0.7	nt	1.9	nt	nt	12.8*
O=C(Nc1ccc(Oc2ccc3ccccc3c2)cc1)c1ccco1	27.2	0.7	1.2	-5.6	1.1	-1.6
COc1ccc(-c2[nH]c(-c3ccc(Cl)cc3)nc2SCC(=O)Nc2nccs2)cc1	36.6	-2.1	3.3	-9.8	0.2	-0.3
CC(C(=O)Nc1ccc(S(=O)(=O)N2CCCCC2)cc1)N1CCN(c2ccccn2)CC1 (stereo not given)	nt	1.0	nt	-8.6	0.7	138.4*
C[C@H](NC(=O)c1ccccc1)C(=O)OCC(=O)Nc1ccc2c(c1)OCO2	49.0*	nt	1.5	nt	nt	-0.3
COc1ccc(-c2cc(NC=O)c3ncc(-c4ccc(C(C)=O)cc4)n3c2)cn1	52.7*	nt	9.3	nt	nt	nt
O=C(COC(=O)c1cccc(NC(=O)c2ccco2)c1)c1ccc(Br)cc1	61.7*	1.0	13.1	-1.2	0.3	2.2
CCC(=O)c1ccc(OCC(=O)OC(C)C(=O)N2CCc3ccccc32)cc1 (stereo not given)	-11.3	nt	1.7	nt	nt	3.5
O=C(Nc1cccc(Cl)c1)Nc1ccnc(-c2cccnc2)n1	55.4*	7.8	20.1	-9.0	3.6	-3.6
Cc1cc2c(c(=O)o1)[C@@]1(C(=O)N(C)c3ccccc31)C1=C(CC(C)(C)CC1=O)O2	-19.5	nt	13.8	nt	nt	nt
Cc1ccc(NC(=O)C2CCN(S(=O)(=O)c3ccc4c(c3)NC(=O)C(C)S4)CC2)c(Cl)c1 (stereo not given)	30.5	nt	2.2	0.3	nt	-0.3
COc1cccc(-c2cnc3c(NC=O)cc(-c4ccc(N(C)C)cc4)cn23)c1	-13.9	nt	2.5	nt	nt	nt
Cc1[nH]c2ccccc2c1C(=O)CSc1nc2ccccc2c(=O)n1CCCN1CCOCC1	71.3*	0.8	47.5*	7.6	-0.2	12.1
CCC1CCCCN1C(=O)c1noc(C(C)C)c1[N+](=O)[O-] (stereo not given)	-6.6	0.8	5.1	19.3*	0.2	nt
Cc1ccccc1C(=O)Oc1cccc(Nc2ncnc3ccccc23)c1	52.8*	8.1	14.9	11.8	3.2	1.6
CCc1nc(N)nc(N)c1-c1ccc(N(C)Cc2ccccc2)c([N+](=O)[O-])c1	75.8*	nt	38.7*	nt	nt	nt
O=C(NCc1ccccc1)[C@@H]1CCCN1C(=O)[C@H]1CCCN1C(=O)c1ccc(F)cc1F	-18.7	nt	0.3	nt	nt	nt
SMILES	TAAR1 antagonist	TRPN1 ag	TAAR1 ag	GPR7 antag	TRPML3 ag	LANA-H2B inh
O=C(/C=C/c1ccc([N+](=O)[O-])cc1)Nc1cccc(S(=O)(=O)NC2=NCCCCC2)c1	49.3*	nt	7.2	nt	nt	0.3
COc1ccc(C2=Nn3c(nnc3-c3ccccc3F)SC2)cc1OC1CCCC1	65.9*	nt	3.2	nt	nt	0.8
COC(=O)c1cc2c(c3c4cc(F)ccc4n(S(=O)(=O)c4ccccc4)c13)C(=O)N(C)C2	-6.5	nt	-0.2	nt	nt	nt
COc1ccc([C@H]2CC(=O)C=C(c3ccc4ccccc4c3)C2)cc1OC	23.8	nt	2.9	nt	nt	-0.4
CC(C)c1onc(C(=O)N2CCC(C(N)=O)CC2)c1[N+](=O)[O-]	-1.7	0.8	-1.3	-5.5	0.6	-5.0
Cc1nonc1C(=O)N/N=C/c1ccc(O)c(O)c1	-6.8	-0.3	2.5	-1.4	0.8	0.4
CCOC(=O)CN1C(=O)S/C(=C/C=C/c2ccc(N(C)C)cc2)C1=O	30.2	6.1	45.5*	11.4	6.3	3.2
CCN(CC)C(=O)c1ccc(NS(=O)(=O)c2ccccc2)cc1	-13.9	-0.4	13.0	6.0	0.3	7.5
CCN(CC)S(=O)(=O)c1cc(NC(=O)c2cc(-c3ccccn3)nc3ccccc23)ccc1C	55.2*	1.8	15.8	-7.7	0.4	-0.7
COc1ccc(C(=O)Nc2cccc(/C=C(\CCC(=O)O)c3nc4ccccc4s3)c2)cc1	51.6*	3.0	12.6	-4.8	0.2	0.7
Cc1c(C(=O)NCc2ccccc2C(F)(F)F)sc(=O)n1Cc1ccc(F)cc1	12.8	nt	3.0	nt	nt	nt
COc1ccccc1-c1cc(NC=O)c2ncc(-c3cccc(C(C)=O)c3)n2c1	50.3*	nt	15.5	nt	nt	nt
CC1CCCCC1NC(=O)Cn1cc([N+](=O)[O-])ccc1=O (stereo not given)	2.3	nt	3.0	nt	nt	14.9*
CN1CCN(NC(=O)/C=C/c2cccc([N+](=O)[O-])c2)CC1	-33.7	nt	7.7	-1.0	nt	-2.6
CC(C)c1onc(C(=O)NC2CCCCC2)c1[N+](=O)[O-]	14.0	0.0	0.3	18.5*	-1.1	-8.0
COc1ccc(C=O)c(OC)c1	-20.0	0.5	0.4	1.4	-0.1	12.2*
CC(=O)Oc1ccccc1Cn1c(C)c(C(=O)NCc2ccccc2C(F)(F)F)sc1=O	11.9	nt	1.1	nt	nt	nt

Screens (PubChem)
